Measurements published in ChEMBL document CHEMBL3421559, “Discovery of 5-(2',4'-difluorophenyl)-salicylanilides as new inhibitors of receptor activator of NF-κB ligand (RANKL)-induced osteoclastogenesis” (Eur J Med Chem, 2015).
The source made the active and inactive calls. No cut-off for these calls is given here.

How the values were obtained:
[1] = Cytotoxicity against mouse RAW264.7 cells assessed as cell viability at 5 uM after 24 hrs by MTT assay; type: cell-based; settings: read-out: Activity
Method in brief: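 RAW264.7 cells at 1 × 10^4 per well in DMEM with 10% FBS were exposed to compound for 24 h. After PBS washes, they got 500 µg/mL MTT for 1 h at 37 °C. Formazan was dissolved in DMSO and read at 540 nm. Viability is relative to control, mean ± SD from at least three independent runs.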

[2] = Retention time of the compound by HPLC analysis; type: physicochemical
Method in brief: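 Reversed-phase column (5 µm, 4.6 × 250 mm) at 1.0 mL/min with a 0–20% H2O in MeOH gradient.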

[3] = system: RAW264.7; experiment: Inhibition of RANKL-induced osteoclastogenesis in mouse RAW264.7 cells assessed as decrease in TRAP activity after 4 days by TRAP activity assay; settings: RAW264.7, 96 h
[4] = system: RAW264.7; experiment: Inhibition of RANKL-induced osteoclastogenesis in mouse RAW264.7 cells; type: functional, cell-based
Method in brief: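 RAW264.7 cells (2 × 10^4 per well) were cultured with 100 ng/mL RANKL in α-MEM/10% FBS, with or without compound. On day 4 they were lysed in 0.1% Triton X-100/50 mM Tris-HCl pH 7.2 on ice. TRAP was assayed with 2 mg/mL 4-nitrophenyl phosphate in 0.09 M citrate for 15 min at 37 °C, stopped with NaOH and read at 405 nm. Values were normalized to BCA protein for IC50.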

[5] = system: RAW264.7; experiment: Downregulation of RANKL-induced NFATc1 gene expression in mouse RAW264.7 cells at 2.5 and 5 uM treated for 1 hr prior to incubation with RANKL for 24 hrs by RT-PCR analysis; type: functional, cell-based
Method in brief: (§1)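 RAW264.7 cells grown a day in DMEM/10% FBS were switched to α-MEM with 100 ng/mL murine RANKL, with or without compound, for 24 h. Trizol RNA (2 µg) was reverse-transcribed with oligo(dT) and amplified with mouse-specific primers. Products were run on 1.5% agarose with EtBr, and band densities normalized to GAPDH.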

[6] = system: RAW264.7; experiment: Downregulation of RANKL-induced TRAP gene expression in mouse RAW264.7 cells at 2.5 and 5 uM treated for 1 hr prior to incubation with RANKL for 24 hrs by RT-PCR analysis; type: functional, cell-based; method in brief: as §1
[7] = system: RAW264.7; experiment: Downregulation of RANKL-induced cathepsin K gene expression in mouse RAW264.7 cells at 2.5 and 5 uM treated for 1 hr prior to incubation with RANKL for 24 hrs by RT-PCR analysis; type: functional, cell-based; method in brief: as §1
[8] = system: RAW264.7; experiment: Downregulation of RANKL-induced c-fos gene expression in mouse RAW264.7 cells at 2.5 and 5 uM treated for 1 hr prior to incubation with RANKL for 24 hrs by RT-PCR analysis; type: functional, cell-based; method in brief: as §1
[9] = system: RAW264.7; experiment: Downregulation of RANKL-induced MMP-9 gene expression in mouse RAW264.7 cells at 2.5 and uM treated for 1 hr prior to incubation with RANKL for 24 hrs by RT-PCR analysis; type: functional, cell-based; method in brief: as §1
[10] = system: RAW264.7; experiment: Downregulation of RANKL-induced DC-STAMP gene expression in mouse RAW264.7 cells at 2.5 and 5 uM treated for 1 hr prior to incubation with RANKL for 24 hrs by RT-PCR analysis; type: functional, cell-based; method in brief: as §1
[11] = system: RAW264.7; experiment: Inhibition of RANKL-induced NF-kappaB activation in mouse RAW264.7 cells assessed as decrease in nuclear accumulation of NF-kappaB at 5 uM treated for 1 hr prior to incubation with RANKL for 24 hrs by ELISA; type: cell-based
Method in brief: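 After 1 h compound pretreatment and 24 h RANKL (100 ng/mL), nuclear extracts were tested in a p65 DNA-binding ELISA. The plate is coated with NF-κB response element, followed by primary antibody and tagged secondary antibody, with absorbance read at 450 nm.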

[12] = system: RAW264.7; experiment: Inhibition of RANKL-induced NF-kappaB activation in mouse RAW264.7 cells assessed as decrease in nuclear translocation of NF-kappaB at 5 uM treated for 1 hr prior to incubation with RANKL for 24 hrs by Western blot assay relative to control TBP gene expression; type: cell-based
Method in brief: (§2)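 Cells were pretreated with compound for 1 h in α-MEM/10% FBS, then given RANKL (100 ng/mL) for 24 h. Nuclear extracts (18 µg) were separated on 12% SDS-PAGE and blotted to PVDF, blocked with 5% BSA. Blots were probed overnight-style for 12 h at 4 °C with mAbs (1:1000) to NF-κB p65, NFATc1 and TBP, then HRP anti-rabbit (1:10000), with chemiluminescent detection.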

[13] = system: RAW264.7; experiment: Downregulation of RANKL-induced NFATc1 nuclear expression in mouse RAW264.7 cells at 5 uM treated for 1 hr prior to incubation with RANKL for 24 hrs by Western blot analysis relative to control TBP gene expression; type: functional; method in brief: as §2
[14] = system: RAW264.7; experiment: Inhibition of RANKL-induced bone-resorbing activity in mouse RAW264.7 cells assessed as reduction of resorbing pits formed on dentine slices by mature osteoclasts at 5 uM after 4 days by pit formation assay; type: functional; settings: RAW264.7, Dentine, 96 h
Method in brief: (§3)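 Cells on dentine slices were kept in α-MEM with 10% FBS, 2 mM […] and 100 ng/mL RANKL, with or without compound, and medium was renewed every 2 days. At day 4, cells were removed with 1 M ammonium hydroxide and slices stained with 0.1% toluidine blue. Resorbed area/total area was measured per optical field.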

[15] = system: RAW264.7; experiment: Inhibition of RANKL-induced bone-resorbing activity in mouse RAW264.7 cells assessed as reduction of resorbing pits formed on dentine slices by mature osteoclasts after 4 days by pit formation assay; type: functional, cell-based; method in brief: as §3

`COc1cccc(NC(=O)c2cc(-c3ccc(F)cc3F)ccc2O)c1` showed a viability at 24 h, 5 µM [1] of 105% and a Retention_time [2] of 5.89 min.
With `C#Cc1cccc(NC(=O)c2cc(-c3ccc(F)cc3F)ccc2O)c1` the viability at 24 h, 5 µM [1] was 63% and the Retention_time [2] was 6.37 min.
`O=C(Nc1ccc(C(F)(F)F)cc1)c1cc(-c2ccc(F)cc2F)ccc1O` gave a viability at 24 h, 5 µM [1] of 85.2% and a Retention_time [2] of 7.87 min.
Work on `O=C(Nc1cccc(C(F)(F)F)c1)c1cc(-c2ccc(F)cc2F)ccc1O` yielded a viability at 24 h, 5 µM [1] of 96.7%, a Retention_time [2] of 7.27 min and an IC50 [3] of 4.57 µM.
`O=C(Nc1ccc(Cl)cc1F)c1ccccc1O` showed an IC50 [4] of 15 µM and an IC50 [3] greater than 10 µM.
`O=C(Nc1ccc(F)c(F)c1)c1cc(-c2ccc(F)cc2F)ccc1O` showed a viability at 24 h, 5 µM [1] of 78.4% and a Retention_time [2] of 7.72 min.
Work on `N#Cc1ccc(NC(=O)c2cc(-c3ccc(F)cc3F)ccc2O)cc1` yielded a viability at 24 h, 5 µM [1] of 96.2% and a Retention_time [2] of 6.84 min.
For `O=C(Nc1cc(F)ccc1F)c1cc(-c2ccc(F)cc2F)ccc1O`, the viability at 24 h, 5 µM [1] was 102%, the inhibition [5] was “Dose-dependent effect” and the inhibition [6] was “Dose-dependent effect”. The inhibition [7] was “Dose-dependent effect”, the inhibition [8] was “Dose-dependent effect” and the inhibition [9] was “Dose-dependent effect”. The inhibition [10] was “Dose-dependent effect”, the inhibition [11] was “Active” and the fold change (FC) [12] was 0.76. For the same compound, the “fold change (FC)” value [13] was 0.55, the inhibition at 5 µM [14] was 80.5% and the inhibition [15] was “Dose-dependent effect”. The Retention_time [2] was 7.8 min and the IC50 [3] was 3.67 µM.
For `O=C(Nc1ccc(F)cc1F)c1cc(-c2ccc(F)cc2F)ccc1O`, the viability at 24 h, 5 µM [1] was 110% and the Retention_time [2] was 6.45 min.
In the case of `N#Cc1cccc(NC(=O)c2cc(-c3ccc(F)cc3F)ccc2O)c1`, the viability at 24 h, 5 µM [1] is reported as 72.2%, the inhibition [5] is reported as “Dose-dependent effect” and the inhibition [6] is reported as “Dose-dependent effect”. The inhibition [7] was “Dose-dependent effect”, the inhibition [8] was “Dose-dependent effect” and the inhibition [9] was “Dose-dependent effect”. For the same compound, the inhibition [10] was “Dose-dependent effect”, the inhibition [11] was “Active” and the fold change (FC) [12] was 0.82. The “fold change (FC)” value [13] was 0.52, the inhibition at 5 µM [14] was 59.3% and the inhibition [15] was “Dose-dependent effect”. It also gave a Retention_time [2] of 6.92 min and an IC50 [3] of 2.96 µM.
`O=C(Nc1ccccc1C(F)(F)F)c1cc(-c2ccc(F)cc2F)ccc1O` showed a viability at 24 h, 5 µM [1] of 99.4% and a Retention_time [2] of 5.44 min.
Work on `O=C(Nc1ccc(Cl)cc1F)c1cc(-c2ccc(F)cc2F)ccc1O` yielded a viability at 24 h, 5 µM [1] of 77.5% and a Retention_time [2] of 9.07 min.
Compound `COc1ccc(NC(=O)c2cc(-c3ccc(F)cc3F)ccc2O)cc1OC` has a viability at 24 h, 5 µM [1] of 98.9% and a Retention_time [2] of 7.61 min.
